Experimental findings from ChEMBL document CHEMBL1132107, “Design and synthesis of water-soluble glucuronide derivatives of camptothecin for cancer prodrug monotherapy and antibody-directed enzyme prodrug therapy (ADEPT)” (J Med Chem, 1999) are described below.

Molecules are shown by their SMILES. Converted amounts (≈) assume the structure as drawn.

Series [1] has as its system COLO 205. In words: Cytotoxicity in the presence of beta-Glucuronidase (betaG, 5 micro g/ml) towards human colorectal cells(COLO 205). Type of series: functional, cell-based. The method in brief:
(§1)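 Same 72 h [³H]thymidine-incorporation assay (1-1.5 × 10⁴ cells/well in RPMI/10% bovine serum, 37 °C, 5% CO₂), with β-glucuronidase added at 5 µg/mL alongside the drug concentration series. Controls were medium or 0.5% DMSO. IC50 was interpolated from log dose-response curves, as means of 1-3 experiments in triplicate.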

Series [2] in a line: Cytotoxicity in the presence of beta-Glucuronidase (betaG, 5 micro g/ml) towards human cervical cells(CaSki). Format: functional, cell-based. In short, it runs like this: as §1
The test system of series [3] is HepG2. In words: Cytotoxicity expressed as the concentration that inhibited incorporation of [3H]-thymidine into cellular DNA of human hepatocellular cells (HepG2). Type of series: functional, cell-based. In short, it runs like this: (§2)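 Exponentially growing tumour cells, 1-1.5 × 10⁴ cells/well, in RPMI with 10% bovine serum plus penicillin/streptomycin, exposed 72 h (37 °C, 5% CO₂) to a drug concentration series. Drugs were dissolved in DMSO (≤0.5% final) or in medium. [³H]thymidine incorporation into DNA was read after PBS wash and trypsin harvest. IC50 was interpolated from log dose-response curves, as means of 1-3 experiments in triplicate.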

In series [4] the test system is HepG2. As to the kind of experiment: Cytotoxicity in the presence of beta-Glucuronidase (betaG, 5 micro g/ml) towards human hepatocellular cells (HepG2). Type of series: functional, cell-based. In short, it runs like this: as §1
The nature of series [5]: Cytotoxicity expressed as the concentration that inhibited incorporation of [3H]thymidine into cellular DNA of human cervical cells (CaSki). Type of series: functional, cell-based. The method in brief: as §2
In series [6] the test system is HT-29. As to the kind of experiment: Cytotoxicity in the presence of beta-Glucuronidase (betaG, 5 micro g/ml) towards human colorectal cells (HT-29). Type of series: functional, cell-based. In short, it runs like this:
as §1

A short description of series [7]: Solubility is determined at pH 4.0. Format: physicochemical. The note with it: buffer. In short, it runs like this: (§3)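 Excess solid was equilibrated 24 h at 25 °C in 100 mM phosphate buffer pH 4.0, or in βG buffer (acetic acid/bis-tris/triethanolamine) pH 7.0. Samples were filtered through 0.22 µm, diluted in mobile phase and quantified by C18 HPLC (45% MeOH/25 mM phosphate pH 2.55, fluorescence ex 397/em 482 nm) against calibration curves. Values are in mg/mL.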

The subject of series [8] is COLO 205. As to the kind of experiment: Cytotoxicity expressed as the concentration that inhibited incorporation of [3H]thymidine into cellular DNA of human colorectal cells (COLO 205). Format: functional, cell-based. The method in brief:
as §2

Series [9] in a line: Percentage of compound converted to 9-aminocamptothecin for hydrolysis by beta-Glucuronidase( incubated at pH 7.0 for 2 hr at 37 degrees Celsius at the concentration 0.1 ug/mL). Format: ADME. Conditions: buffer, pH 7, 2 h. The method in brief: (§4)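 The reaction was quenched with ice-cold MeOH/5% H₃PO₄ (6/1) and centrifuged. Supernatant was analysed by reversed-phase C18 HPLC with fluorescence detection (ex 397/em 482 nm) to give the % converted to 9-aminocamptothecin.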

A short description of series [10]: Solubility is determined at pH 7.0. Format: physicochemical. The note with it: buffer. The method in brief: as §3
Series [11] is described as follows: Percentage of compound converted to 9-aminocamptothecin for hydrolysis by beta-Glucuronidase(incubated at pH 7.0 for 2 hr at 37 degrees Celsius at the concentration 0.5 ug/mL). Type of series: ADME. The note with it: buffer, pH 7, 2 h. The method in brief: as §4
Series [12] can be described thus: Percentage of compound converted to 9-aminocamptothecin for hydrolysis by beta-Glucuronidase( incubated at pH 7.0 for 2 h at 37 degrees Celsius at the concentration 0.05 ug/mL). Type of series: ADME. Conditions: buffer, pH 7, 2 h. In short, it runs like this: as §4
Series [13] relates to HT-29. As to the kind of experiment: Cytotoxicity expressed as the concentration that inhibited incorporation of [3H]thymidine into cellular DNA of human colorectal cells (HT-29). Format: functional, cell-based. The method in brief:
as §2

In series [14] the test system is NCI-H928. As to the kind of experiment: Cytotoxicity in the presence of beta-Glucuronidase (betaG, 5 micro g/ml) towards human lung carcinoma cells (H928). Format: functional, cell-based. The method in brief: as §1
Series [15] has as its system HepG2. As to the kind of experiment: Cytotoxicity expressed as the concentration that inhibited incorporation of [3H]thymidine into cellular DNA of human hepatocellular cells (HepG2). Format: functional, cell-based. The method in brief: as §2
The nature of series [16]: Percentage of compound converted to 9-aminocamptothecin for hydrolysis by beta-Glucuronidase( incubated at pH 7.0 for 2 hr at 37 degrees Celsius at the concentration 0.01 ug/mL). Format: ADME. The note with it: buffer, pH 7, 2 h. The method in brief: as §4
Series [17] has as its system NCI-H928. In words: Cytotoxicity expressed as the concentration that inhibited incorporation of [3H]-thymidine into cellular DNA of human lung carcinoma cells (H928). Type of series: functional, cell-based. In short, it runs like this:
as §2

For `CC[C@@]1(O)C(=O)OCc2c1cc1n(c2=O)Cc2cc3c(NC(=O)OCc4ccc(O[C@@H]5O[C@H](C(=O)[O-])[C@@H](O)[C@H](O)[C@H]5O)cc4)cccc3nc2-1.[K+]`, the IC50 (usually the concentration that gives 50% inhibition) with COLO 205 [1] (Homo sapiens, COLO 205) worked out at 8.2 nM; in series [2] (Homo sapiens), 9.1 nM; in the series on HepG2 [3] it was 280 nM; in the series on HepG2 [4], 6.7 nM; in series [5], 510 nM; with HT-29 [6] (Homo sapiens, HT-29), 11 nM. In addition, half-maximal inhibition in the series with COLO 205 [8] (colo 205) (IC50) was put at 460 nM. The molecule also had a solubility in [7] of 25000 µg/mL.

Turning to `CC[C@@]1(O)C(=O)OCc2c1cc1n(c2=O)Cc2cc3c(NC(=O)OCc4ccc(O[C@@H]5O[C@H](C(=O)O)[C@@H](O)[C@H](O)[C@H]5O)cc4)cccc3nc2-1`, the Conversion came to 98% in series [9], 92% in series [11], 92% in [12] and 45% in [16]. In addition, the IC50 stood at 8 nM in the series with COLO 205 [1] (colo 205); 7.8 nM in series [2]; 2.9 nM with HepG2 [4]; 190 nM in series [5]; 6.6 nM in the series on HT-29 [6] (ht-29); 150 nM in the series with HT-29 [13]. Further, the IC50 was determined as 7.9 nM in the series on NCI-H928 [14], 110 nM with HepG2 [15], 200 nM with COLO 205 [8] (colo 205) and 300 nM in the series with NCI-H928 [17]. Moreover, the figures for the solubility in series [10] and in series [7] were 110 mg/kg and 500 µg/mL (≈ 725 µM), respectively.

Turning to `CC[C@@]1(O)C(=O)OCc2c1cc1n(c2=O)Cc2cc3c(N)cccc3nc2-1` [9-AMINOCAMPTOTHECIN], the values for the solubility in series [10] and in [7] were 60 µg/mL (≈ 165 µM) and 6 µg/mL (≈ 16.5 µM), respectively. For the same molecule, the IC50 in [5] (Homo sapiens) turned out to be 8.5 nM; in the series on HT-29 [13], 7.4 nM; in the series on HepG2 [15], 3.5 nM; with COLO 205 [8] (Homo sapiens, COLO 205), 6.6 nM; in the series on NCI-H928 [17], 7.9 nM.

Take `CC[C@@]1(O)C(=O)OCc2c1cc1n(c2=O)Cc2cc3ccccc3nc2-1` [CAMPTOTHECIN]: the IC50 in series [5] (Homo sapiens) worked out at 8.5 nM; with HepG2 [15] it was 6.3 nM; in the series on COLO 205 [8] (Homo sapiens, COLO 205), 5.4 nM; with NCI-H928 [17], 7.8 nM.
